Usually T/C stands for the result in the treated group divided by that in the control group, in per cent. Broadly, the IC50 is the point on the concentration scale where inhibition reaches its midpoint. Higher therefore signals weaker potency.

A value given as a limit tells only on which side of the number the result lay.

Our source for the T/C, LTS and IC50 values is ChEMBL document CHEMBL1132144, “Synthesis of 9-O-substituted derivatives of 9-hydroxy-5, 6-dimethyl-6H-pyrido[4,3-b]carbazole-1-carboxylic acid (2-(dimethylamino)ethyl)amide and their 10- and 11-methyl analogues with improved antitumor activity” (J Med Chem, 1999).

For assay [1], the system named is Mus musculus. The assay can be described thus: Percent median survival time of mice injected with P388 leukemia, at a subcutaneous compound dose of 10 mg/kg. Format: functional.
In assay [2] the test system is Mus musculus. Nature of the assay: Long-term survivors among 7 mice infected with P388 leukemia, scored on day 60 at 20 mg/kg dose on day 1. In kind it is functional. In outline: (§1)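 B6D2F1 mice in groups of 6–7 received 10^6 P388 cells ip on day 0. Dihydrochloride salts dissolved in water were injected iv on day 1 or on days 1, 5 and 9, at three doses and then five. Read-outs were % T/C (median survival treated/control × 100) and long-term survivors on day 60, both at the optimal dose (no toxic death, weight loss <20%).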

Assay [3] relates to Mus musculus. The assay can be described thus: Percent median survival time of mice injected with B16 melanoma, at a intraperitoneal compound dose of 40 mg/kg.
In assay [4] the test system is Mus musculus. Nature of the assay: Long-term survivors among 7 mice infected with B16 melanoma, scored on day 90 at 20 mg/kg dose on day 1. Format: functional.
In a further assay the test system is B16. Nature of the assay: Inhibition of murine B16 melanoma cell proliferation measured by the MTT assay. In kind it is functional, cell-based. As to conditions: Mus musculus. In outline:
(§2)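 Murine L1210 leukemia and B16 melanoma cells were grown in RPMI 1640 with 10% fetal calf serum, 2 mM L-glutamine, penicillin/streptomycin and 10 mM HEPES (pH 7.4). Cells were exposed to nine serial drug dilutions in triplicate for about four doubling times (L1210 48 h, B16 96 h), then read by microculture tetrazolium (MTT) assay. IC50 is the concentration halving optical density versus untreated controls, averaged over ≥2 independent experiments.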
For orientation: Tetrazolium assays rely on reduction of a dye to a coloured formazan, in cell work by metabolically active cells.

The test system of another assay is L1210. The assay can be described thus: Inhibition of murine L1210 leukemia cell proliferation measured by the MTT assay. In kind it is functional, cell-based. As to conditions: Mus musculus. Summed up:
as §2

Assay [5] deals with Mus musculus. Nature of the assay: Percent median survival time of mice injected with P388 leukemia, at a subcutaneous compound dose of 20 mg/kg. In kind it is functional.
The subject of assay [6] is Mus musculus. The assay can be described thus: Percent median survival time of mice intraperitoneally injected with P388 leukemia was determined from tested at 80 mg/kg at day1,5,9 dose to that of control. In kind it is functional. As to conditions: route intraperitoneal. Summed up:
(§3)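 P388 leukemia in B6D2F1 mice (groups of 6–7), 10^6 cells inoculated ip on day 0. Dihydrochloride salts were dissolved in water and given iv on day 1 or on days 1, 5, 9. Three doses were tested, then five if active. %T/C = median survival treated/control × 100, reported at the optimal dose (no toxic death, weight loss <20%), from one or two representative experiments.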

In assay [7] the test system is Mus musculus. The assay can be described thus: Long-term survivors among 6 mice infected with P388 leukemia, scored on day 60 at 160 mg/kg dose. Format: functional. In outline: (§4)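 B6D2F1 mice in groups of 6–7 were inoculated ip on day 0 with 10^6 P388 cells. Dihydrochloride salts were dissolved in water and given iv on day 1 or on days 1, 5 and 9. Doses ranged from a low nontoxic dose to a toxic one. Long-term survivors were counted at day 60.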

The subject of assay [8] is Mus musculus. Nature of the assay: Percent median survival time of mice intraperitoneally injected with P388 leukemia was determined from tested at 160 mg/kg at day1 dose to that of control. In kind it is functional. In outline:
as §3

Assay [9] concerns Mus musculus. Nature of the assay: Long-term survivors among 6 mice infected with P388 leukemia, scored on day 60 at 80 mg/kg dose. In kind it is functional. Summed up:
as §4

Assay [10] deals with Mus musculus. The assay can be described thus: Percent median survival time of mice injected with B16 melanoma, at a intraperitoneal compound dose of 20 mg/kg.
Assay [11] relates to Mus musculus. Nature of the assay: Long-term survivors among 7 mice infected with B16 melanoma, scored on day 90 at 10 mg/kg dose on day 1. In kind it is functional.
Assay [12] deals with Mus musculus. The assay can be described thus: Percent median survival time of mice injected with B16 melanoma, at a intraperitoneal compound dose of 10 mg/kg.
In assay [13] the test system is Mus musculus. Nature of the assay: Percent median survival time of mice injected with P388 leukemia, at a subcutaneous compound dose of 10 mg/kg on day 1, 5, 9. Format: functional.
The test system of assay [14] is Mus musculus. Nature of the assay: Percent median survival time of mice injected with P388 leukemia, at a subcutaneous compound dose of 10 mg/kg on day 1. In kind it is functional.
The test system of assay [15] is Mus musculus. The assay can be described thus: Long-term survivors among 7 mice infected with P388 leukemia, scored on day 60 at 10 mg/kg dose on day 1. Format: functional. In outline:
as §1

The test system of assay [16] is Mus musculus. Nature of the assay: Long-term survivors among 14 mice infected with P388 leukemia, scored on day 60 at 40 mg/kg dose on day 1. In kind it is functional. Summed up:
as §4

Assay [17] is filed under the species Mus musculus. Nature of the assay: Long-term survivors among 14 mice infected with B16 melanoma, scored on day 90 at optimal dose on days 1-9.
For assay [18], the system named is Mus musculus. Nature of the assay: Percent median survival time of mice injected with P388 leukemia, at a intravenous compound dose of 40 mg/kg.
The species entered for assay [19] is Mus musculus. Nature of the assay: Long-term survivors among 14 mice infected with B16 melanoma, scored on day 90 at optimal dose on days 1-9. This is another data set of the same source.
Assay [20] concerns Mus musculus. The assay can be described thus: Percent median survival time of mice injected with P388 leukemia, at a intravenous compound dose of 320 mg/kg.
Assay [21] has as its system Mus musculus. Nature of the assay: Percent median survival time of mice injected with P388 leukemia, at a intravenous compound dose of 80 mg/kg.
The subject of assay [22] is Mus musculus. The assay can be described thus: Long-term survivors among 14 mice infected with P388 leukemia, scored on day 60 at 320 mg/kg dose on day 1. In kind it is functional. In outline: as §4
For assay [23], the system named is Mus musculus. Nature of the assay: Percent median survival time of mice injected with B16 melanoma, at a intraperitoneal compound dose of 5 mg/kg.
Assay [24] relates to Mus musculus. Nature of the assay: Percent median survival time of mice intraperitoneally injected with P388 leukemia was determined from tested at 20 mg/kg at day1,5,9 dose to that of control. Format: functional. As to conditions: route intravenous. Summed up: as §3
Assay [25] concerns Mus musculus. Nature of the assay: Long-term survivors among 6 mice infected with P388 leukemia, scored on day 60 at 20 mg/kg dose. Format: functional. Summed up: as §4
In assay [26] the test system is Mus musculus. The assay can be described thus: Percent median survival time of mice intraperitoneally injected with P388 leukemia was determined from tested at 40 mg/kg at day1 dose to that of control. Format: functional. As to conditions: route intraperitoneal. Summed up: as §3
The test system of assay [27] is Mus musculus. Nature of the assay: Long-term survivors among 6 mice infected with P388 leukemia, scored on day 60 at 40 mg/kg dose. Format: functional. In outline:
as §4

The subject of assay [28] is Mus musculus. The assay can be described thus: Long-term survivors among 7 mice infected with P388 leukemia, scored on day 90 at 10 mg/kg dose. Format: functional.

As for `Cc1c2ccnc(C(=O)NCCN(C)C)c2cc2c3cc(OC(=O)NCCCC(=O)OCc4ccccc4)ccc3n(C)c12`, the T/C is 93% with Mus musculus [1], 96% in the assay with Mus musculus [3] and 103% in the assay on Mus musculus [5]. Further, the LTS in the assay with Mus musculus [2] and with Mus musculus [4] was 0 throughout. For the same molecule, the half-maximal inhibitory concentration (IC50) in the assay on B16 was 29.4 nM; in the assay with L1210 it was 304 nM.
Take `Cc1c2ccnc(C(=O)NCCN(C)C)c2cc2c3cc(OC(=O)N4CCOCC4)ccc3n(C)c12`: the T/C with Mus musculus [6] was 196%; in the assay on Mus musculus [8], 149%; in the assay on Mus musculus [10] it was 139%. In addition, the LTS with Mus musculus [7] and with Mus musculus [9] was 0 in each case. Besides, the half-maximal inhibitory concentration (IC50) with B16 turned out to be 1770 nM; with L1210 it was 646 nM.
Turning to `CCCCCCCCC(=O)Oc1ccc2c(c1)c1cc3c(C(=O)NCCN(C)C)nccc3c(C)c1n2C`, the LTS with Mus musculus [11] and in the assay on Mus musculus [15] was 0 in each case. Further, the T/C came to 160% in the assay on Mus musculus [12], 147% with Mus musculus [13] and 131% in the assay with Mus musculus [14]. In addition, the values for the IC50 in the assay with B16 and with L1210 were 20.8 nM and 31.1 nM, respectively.
As for `CCCCCCCCCCCCCC(=O)Oc1ccc2c(c1)c1cc3c(C(=O)NCCN(C)C)nccc3c(C)c1n2C`, the T/C with Mus musculus [1] was 153%; in the assay with Mus musculus [12], 166%; with Mus musculus [18] it was 176%. For the same molecule, the LTS was determined as 0 in the assay with Mus musculus [16] and 1 in the assay listed under Mus musculus [17]. The 50% inhibitory concentration (IC50) with B16 was 195 nM; in the assay on L1210, 215 nM.
For `CCCCCCCCCCCCNC(=O)Oc1ccc2c(c1)c1cc3c(C(=O)NCCN(C)C)nccc3c(C)c1n2C`, the LTS in the assay with Mus musculus [11] and in the assay on Mus musculus [15] was 0 each time. Moreover, the values for the T/C with Mus musculus [13], in the assay on Mus musculus [14] and in the assay on Mus musculus [3] were 107%, 104% and 133%, respectively. Besides, the 50% inhibitory concentration (IC50) is 2300 nM with B16 and 809 nM in the assay with L1210.
In the case of `Cc1c2ccnc(C(=O)NCCN(C)C)c2cc2c3cc(OC(=O)CCCCCC(=O)O)ccc3n(C)c12`, the results for the LTS in the assay filed under Mus musculus [19] and with Mus musculus [22] were 1 and 5, respectively. Also, the T/C with Mus musculus [20] is given as greater than 600%; in the assay on Mus musculus [12], 246%; in the assay with Mus musculus [21] it was greater than 600%. The IC50 in the assay with B16 is 3.2 nM; in the assay with L1210, 3.7 nM.
Consider `Cc1c2ccnc(C(=O)NCCN(C)C)c2cc2c3cc(OC(=O)Cc4ccccc4)ccc3n(C)c12`, for which the LTS in the assay on Mus musculus [11] and with Mus musculus [15] was 0 each time. The results for the T/C with Mus musculus [23], with Mus musculus [13] and with Mus musculus [14] were 147%, 157% and 125%, respectively. In addition, the values for the IC50 with B16 and in the assay on L1210 were 22.3 nM and 26.7 nM, respectively.
For `COc1ccc2c(c1)c1cc3c(C(=O)NCCN(C)C)nccc3c(C)c1n2C`, the T/C is recorded as 96% in the assay with Mus musculus [24], 94% in the assay on Mus musculus [26] and 126% in the assay with Mus musculus [12]. In addition, the LTS in the assay with Mus musculus [25], with Mus musculus [27] and with Mus musculus [28] was 0 in each case. The IC50 in the assay with B16 turned out to be 334 nM; with L1210, 551 nM.
